Reference: ChEMBL document CHEMBL4689842, “EUbOPEN Chemogenomics Library wave 1” (2021)

System: U2OS
Assay: Multiplex assay against U2OS
Format: toxicity, cell-based
Settings: human
How it was run: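 Cells stained live at seeding with Hoechst33342, BioTracker Green Microtubule Cytoskeleton Dye, MitoTracker Red and Annexin V Alexa Fluor 680 were imaged on a CQ1 microscope at 37°C and 5% CO2 after compound addition. Their classification by CellPathfinder machine-learning gating ran from Hoechst high-intensity objects versus normal cells, to healthy, pyknosed or fragmented nuclei among normal cells, to mitotic or apoptotic among pyknosed cells. Tubulin, mitochondrial-mass and membrane-permeability phenotypes are per cents of healthy-nucleus cells.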

[1] = 12 h, 1 µM, compound concentration 1 uM, replicate 1
[2] = 12 h, 1 µM, compound concentration 1 uM, replicate 2
[3] = 12 h, 10 µM, compound concentration 10 uM, replicate 1
[4] = 12 h, 10 µM, compound concentration 10 uM, replicate 2
[5] = 24 h, 1 µM, compound concentration 1 uM, replicate 1
[6] = 24 h, 1 µM, compound concentration 1 uM, replicate 2
[7] = 24 h, 10 µM, compound concentration 10 uM, replicate 1
[8] = 24 h, 10 µM, compound concentration 10 uM, replicate 2
[9] = 48 h, 1 µM, compound concentration 1 uM, replicate 1
[10] = 48 h, 1 µM, compound concentration 1 uM, replicate 2
[11] = 48 h, 10 µM, compound concentration 10 uM, replicate 1
[12] = 48 h, 10 µM, compound concentration 10 uM, replicate 2

Structure (SMILES): S=C(NCCCc1c[nH]cn1)NCCCN(Cc1ccc(Cl)c(Cl)c1)c1ccc(Br)cn1
- Population Apoptotic (%) [1]: 56%
- Population Fragmented Nuclei (%) [1]: 9%
- Population Healthy Nuclei (%) [1]: 76%
- Population Hoechst High Intensity Objects (%) [1]: 9%
- Population Membrane Permeable-Phenotype (%) [1]: 7%
- Population Mitochondria Different-Phenotype (%) [1]: 31%
- Population Mitotic Cells (%) [1]: 43%
- Population Normal (%) [1]: 90%
- Population Pyknosed Nuclei (%) [1]: 13%
- Population Tubulin-Different-Phenotype (%) [1]: 32%
- Total Cell Count [1]: 193
- Population Apoptotic (%) [2]: 0%
- Population Fragmented Nuclei (%) [2]: 17%
- Population Healthy Nuclei (%) [2]: 82%
- Population Hoechst High Intensity Objects (%) [2]: 15%
- Population Membrane Permeable-Phenotype (%) [2]: 8%
- Population Mitochondria Different-Phenotype (%) [2]: 8%
- Population Mitotic Cells (%) [2]: 0%
- Population Normal (%) [2]: 84%
- Population Pyknosed Nuclei (%) [2]: 0%
- Population Tubulin-Different-Phenotype (%) [2]: 4%
- Total Cell Count [2]: 79
- Population Apoptotic (%) [3]: 88%
- Population Fragmented Nuclei (%) [3]: 47%
- Population Healthy Nuclei (%) [3]: 4%
- Population Hoechst High Intensity Objects (%) [3]: 15%
- Population Mitotic Cells (%) [3]: 11%
- Population Normal (%) [3]: 84%
- Population Pyknosed Nuclei (%) [3]: 48%
- Total Cell Count [3]: 133
- Population Apoptotic (%) [4]: 93%
- Population Fragmented Nuclei (%) [4]: 25%
- Population Healthy Nuclei (%) [4]: 2%
- Population Hoechst High Intensity Objects (%) [4]: 11%
- Population Membrane Permeable-Phenotype (%) [4]: 100%
- Population Mitochondria Different-Phenotype (%) [4]: 100%
- Population Mitotic Cells (%) [4]: 6%
- Population Normal (%) [4]: 88%
- Population Pyknosed Nuclei (%) [4]: 72%
- Population Tubulin-Different-Phenotype (%) [4]: 100%
- Total Cell Count [4]: 33
- Population Apoptotic (%) [5]: 66%
- Population Fragmented Nuclei (%) [5]: 10%
- Population Healthy Nuclei (%) [5]: 76%
- Population Hoechst High Intensity Objects (%) [5]: 6%
- Population Membrane Permeable-Phenotype (%) [5]: 6%
- Population Mitochondria Different-Phenotype (%) [5]: 10%
- Population Mitotic Cells (%) [5]: 33%
- Population Normal (%) [5]: 93%
- Population Pyknosed Nuclei (%) [5]: 12%
- Population Tubulin-Different-Phenotype (%) [5]: 14%
- Total Cell Count [5]: 199
- Population Apoptotic (%) [6]: 0%
- Population Fragmented Nuclei (%) [6]: 19%
- Population Healthy Nuclei (%) [6]: 80%
- Population Hoechst High Intensity Objects (%) [6]: 8%
- Population Membrane Permeable-Phenotype (%) [6]: 16%
- Population Mitochondria Different-Phenotype (%) [6]: 8%
- Population Mitotic Cells (%) [6]: 0%
- Population Normal (%) [6]: 91%
- Population Pyknosed Nuclei (%) [6]: 0%
- Population Tubulin-Different-Phenotype (%) [6]: 20%
- Total Cell Count [6]: 79
- Population Apoptotic (%) [7]: 97%
- Population Fragmented Nuclei (%) [7]: 44%
- Population Healthy Nuclei (%) [7]: 5%
- Population Hoechst High Intensity Objects (%) [7]: 21%
- Population Membrane Permeable-Phenotype (%) [7]: 100%
- Population Mitochondria Different-Phenotype (%) [7]: 100%
- Population Mitotic Cells (%) [7]: 2%
- Population Normal (%) [7]: 78%
- Population Pyknosed Nuclei (%) [7]: 49%
- Population Tubulin-Different-Phenotype (%) [7]: 100%
- Total Cell Count [7]: 149
- Population Apoptotic (%) [8]: 100%
- Population Fragmented Nuclei (%) [8]: 12%
- Population Healthy Nuclei (%) [8]: 24%
- Population Hoechst High Intensity Objects (%) [8]: 25%
- Population Membrane Permeable-Phenotype (%) [8]: 94%
- Population Mitochondria Different-Phenotype (%) [8]: 88%
- Population Mitotic Cells (%) [8]: 0%
- Population Normal (%) [8]: 74%
- Population Pyknosed Nuclei (%) [8]: 62%
- Population Tubulin-Different-Phenotype (%) [8]: 88%
- Total Cell Count [8]: 34
- Population Apoptotic (%) [9]: 28%
- Population Fragmented Nuclei (%) [9]: 10%
- Population Healthy Nuclei (%) [9]: 58%
- Population Hoechst High Intensity Objects (%) [9]: 8%
- Population Membrane Permeable-Phenotype (%) [9]: 6%
- Population Mitochondria Different-Phenotype (%) [9]: 11%
- Population Mitotic Cells (%) [9]: 72%
- Population Normal (%) [9]: 91%
- Population Pyknosed Nuclei (%) [9]: 30%
- Population Tubulin-Different-Phenotype (%) [9]: 10%
- Total Cell Count [9]: 211
- Population Apoptotic (%) [10]: 22%
- Population Fragmented Nuclei (%) [10]: 21%
- Population Healthy Nuclei (%) [10]: 54%
- Population Hoechst High Intensity Objects (%) [10]: 13%
- Population Membrane Permeable-Phenotype (%) [10]: 5%
- Population Mitochondria Different-Phenotype (%) [10]: 10%
- Population Mitotic Cells (%) [10]: 77%
- Population Normal (%) [10]: 86%
- Population Pyknosed Nuclei (%) [10]: 24%
- Population Tubulin-Different-Phenotype (%) [10]: 15%
- Total Cell Count [10]: 76
- Population Apoptotic (%) [11]: 92%
- Population Fragmented Nuclei (%) [11]: 50%
- Population Healthy Nuclei (%) [11]: 2%
- Population Hoechst High Intensity Objects (%) [11]: 22%
- Population Membrane Permeable-Phenotype (%) [11]: 50%
- Population Mitochondria Different-Phenotype (%) [11]: 100%
- Population Mitotic Cells (%) [11]: 7%
- Population Normal (%) [11]: 77%
- Population Pyknosed Nuclei (%) [11]: 46%
- Population Tubulin-Different-Phenotype (%) [11]: 100%
- Total Cell Count [11]: 177
- Population Apoptotic (%) [12]: 100%
- Population Fragmented Nuclei (%) [12]: 31%
- Population Healthy Nuclei (%) [12]: 41%
- Population Hoechst High Intensity Objects (%) [12]: 30%
- Population Membrane Permeable-Phenotype (%) [12]: 92%
- Population Mitochondria Different-Phenotype (%) [12]: 89%
- Population Mitotic Cells (%) [12]: 0%
- Population Normal (%) [12]: 69%
- Population Pyknosed Nuclei (%) [12]: 26%
- Population Tubulin-Different-Phenotype (%) [12]: 92%
- Total Cell Count [12]: 43
